Experimental data pooled from the literature.
Compare with care: the assays were run in different laboratories.
ADORA2A: Adenosine receptor A2a (ADORA2A, Homo sapiens, UniProt P29274)
OPRK1: Kappa-type opioid receptor (OPRK1, Homo sapiens, UniProt P41145)
PDE5A: cGMP-specific 3',5'-cyclic phosphodiesterase (PDE5A, Homo sapiens, UniProt O76074)
CNR1: Cannabinoid receptor 1 (CNR1, Homo sapiens, UniProt P21554)
SPHK1: Sphingosine kinase 1 (SPHK1, Homo sapiens, UniProt Q9NYA1)
EHMT1: Histone-lysine N-methyltransferase EHMT1 (EHMT1, Homo sapiens, UniProt Q9H9B1)
PARP1: Poly [ADP-ribose] polymerase 1 (PARP1, Homo sapiens, UniProt P09874)

SMILES	target	test	setting	inhibition [%]
Oc1ccc(CCNc2ccc3oc(-c4ccco4)nc3c2)cc1	ADORA2A	ligand displacement, radioligand	10 µM, cell membranes	15
CCN(Cc1ccccc1C(F)(F)F)C(=O)C1CCN(S(=O)(=O)c2ccc3[nH]ncc3c2)CC1	OPRK1	ligand displacement, radioligand	10 µM	5
CC(C)(C)N1C(=O)[C@@H]2Cc3c([nH]c4ccccc34)[C@H](c3cccnc3)N2C1=O	PDE5A	enzyme activity, inhibitor, FP	50 µM	45
Oc1cccc(Nc2nc(-c3ccc(F)cc3F)cs2)c1	CNR1	cell-free assay	10 µM	5.9
CCN1C(=O)[C@@H]2Cc3c([nH]c4ccccc34)[C@H](c3ccc(OC)c(OC)c3)N2C1=O	PDE5A	enzyme activity, inhibitor, FP	50 µM	52
CCCC=CCOc1ccc(-c2noc([C@@H]3CCCN3C(=N)N)n2)cc1C(F)(F)F	SPHK1	enzyme activity, inhibitor, radiometric	1 µM	12
Cc1cc(-c2ccc(/N=N/c3ccc4c(S(=O)(=O)O)cc(S(=O)(=O)O)c(N)c4c3O)c(C)c2)ccc1/N=N/c1ccc2c(S(=O)(=O)O)cc(S(=O)(=O)O)c(N)c2c1O	EHMT1	cell-free assay	10 µM	48
O=C1CCCc2ccc(F)cc2N1	PARP1	enzyme activity, inhibitor	10 µM	0
N#Cc1cc(Cn2c(N3CCCC3)nc3ccccc32)ccc1F	Histamine H4 receptor (HRH4, Homo sapiens, UniProt Q9H3N8)	ligand displacement	10 µM	-16
O=C(c1ccc(Cl)cc1)N(Cc1ccccc1)C1CCCCC1	Endothelin-1 receptor (EDNRA, Homo sapiens, UniProt P25101)	cell-free assay	10 µM	1.4
O=C1C=CC(=O)c2c(O)cccc21	EHMT1	cell-free assay	10 µM	-1
Ic1cccc2cnccc12	PARP1	enzyme activity, inhibitor	10 µM	19.5
CC(C)CCn1c(SCC(=O)Nc2ccccc2C(F)(F)F)nc2nccnc2c1=O	SPHK1	enzyme activity, inhibitor	10 µM	< 20
Nc1ccc(-c2ccncc2)cc1NC(=O)N1CCCC1	CNR1	ligand displacement, radioligand	10 µM	15
O=C(Oc1cc(O)cc2c1C[C@@H](OC(=O)c1cc(O)c(O)c(O)c1)[C@@H](c1cc(O)c(O)c(O)c1)O2)c1cc(O)c(O)c(O)c1	EHMT1	cell-free assay	10 µM	-4
[H]/N=C(\N)N1CCC[C@H]1c1nc(-c2ccc(OCC=Cc3ccc(F)cc3)c(C(F)(F)F)c2)no1	SPHK1	enzyme activity, inhibitor, radiometric	1 µM	0
CCN1C(=O)[C@H]2Cc3c([nH]c4ccccc34)[C@H](c3cccnc3)N2C1=O	PDE5A	enzyme activity, inhibitor, FP	50 µM	58
COc1cc(NC(C)CCCN)c2ncccc2c1 (stereo not shown)	EHMT1	cell-free assay	10 µM	7
CN(C)C1CCN(CC#Cc2nn(C3CCCC3)c3nc(NCc4ccccc4)ncc23)C1 (stereo not shown)	Serine/threonine-protein kinase TBK1 (TBK1, Homo sapiens, UniProt Q9UHD2)	enzyme activity, inhibitor, FRET	1 µM	3
O=C(CN1CCN(c2ccccc2)CC1)Nc1ccc2oc(-c3ccco3)nc2c1	ADORA2A	ligand displacement, radioligand	10 µM, cell membranes	12
O=C(Nc1ccc(S(=O)(=O)N2CCC(Cl)CC2)cc1)c1ccc([N+](=O)[O-])o1	CNR1	ligand displacement, radioligand	10 µM	20
COCCOc1ccc(N2CCN(CCc3ccc4oc(-c5ccco5)nc4c3)CC2)cc1	ADORA2A	ligand displacement, radioligand	10 µM, cell membranes	10
O=C(c1ccc(F)cc1)N(Cc1ccccc1)C1CCCCC1	OPRK1	ligand displacement	10 µM	33

SMILES	target	test	setting	inhibition [%]
CCCCC(CC)CNC(=N)NC(=N)NCCCCCCNC(=N)NC(=N)NCC(CC)CCCC (stereo not shown)	EHMT1	cell-free assay	10 µM	-22
CN1CCN(CCCOc2ccc(=O)n(-c3ccc(Cl)c(Cl)c3)n2)CC1	CNR1	ligand displacement	1 µM	27.4
[H]/N=C(/N)N1CCC[C@H]1c1nc(-c2ccc(OCCC=CCCC)c(C(F)(F)F)c2)no1	SPHK1	enzyme activity, inhibitor, radiometric	1 µM	11
COc1ccc(F)cc1C(=O)NCc1ccc(-c2nn([C@@H](C)C(F)(F)F)c(N)c2C(N)=O)cc1	Mitogen-activated protein kinase kinase kinase 3 (MAP3K3, Homo sapiens, UniProt Q99759)	target engagement in cells, inhibitor, chemoproteomics	1 µM	-38.6
CC(C)(C)c1ccc(CCc2ccc(-c3noc([C@@H]4CCCN4C(=N)N)n3)cc2C(F)(F)F)cc1	SPHK1	enzyme activity, inhibitor, radiometric	1 µM	17
COC(=O)[C@H]1Cc2c([nH]c3ccccc23)[C@H](c2cccnc2)N1	PDE5A	enzyme activity, inhibitor, FP	50 µM	30
CCc1ccc(CCc2ccc(-c3noc([C@@H]4CCCN4C(=N)N)n3)cc2C(F)(F)F)cc1	SPHK1	enzyme activity, inhibitor, radiometric	1 µM	13
Cn1cncc1C1=CN(c2ncnc3[nH]cnc23)CCS1	Interleukin-1 receptor-associated kinase-like 2 (IRAK2, Homo sapiens, UniProt O43187)	enzyme activity, inhibitor, radiometric	2 µM	85
C=CCN1C(=O)[C@H]2Cc3c([nH]c4ccccc34)[C@H](c3ccc(Br)s3)N2C1=O	PDE5A	enzyme activity, inhibitor, FP	10 µM	67
CN1CC(Oc2cnc(C#N)cc2-c2ccn3nc(NC(=O)C4CC4)cc3c2)C1	Testis-specific serine/threonine-protein kinase 4 (TSSK4, Homo sapiens, UniProt Q6SA08)	enzyme activity, inhibitor	1 µM	-7
Nc1ccc2c(c1)CCCn1nnnc1-2	PARP1	enzyme activity, inhibitor	10 µM	31
CS(=O)(=O)Nc1cccc(-c2csc(NC(=O)CSc3nc4nccnc4c(=O)n3CCc3ccccc3)n2)c1	SPHK1	enzyme activity, inhibitor	10 µM	9
COc1cc(NC(C)=O)c(Cl)cc1C(=O)Nc1nccs1	CNR1	cell-free assay	10 µM	11.8
COc1cc(OC)c2c(=O)[nH]c(-c3c[nH]c4ncccc34)nc2c1	PARP1	enzyme activity, inhibitor, ELISA	10 µM	31
COc1ccc(-c2nc3cc(CCN4CCCCC4)ccc3o2)cc1OC	ADORA2A	ligand displacement, radioligand	10 µM, cell membranes	10
O=c1[nH]c(-c2c[nH]c3ncccc23)nc2ccccc12	PARP1	enzyme activity, inhibitor, ELISA	1 µM	7
CC(C)(C)OC(=O)N1CCN(Cc2ccc3oc(-c4ccco4)nc3c2)CC1	ADORA2A	ligand displacement, radioligand	10 µM, cell membranes	15
[H]/N=C(\N)N1CCC[C@H]1c1nc(-c2ccc(OCC=Cc3ccc(C(F)(F)F)cc3)c(C(F)(F)F)c2)no1	SPHK1	enzyme activity, inhibitor, radiometric	1 µM	20
COc1ccc([C@H]2c3[nH]c4ccccc4c3C[C@H]3C(=O)N(C(C)(C)C)C(=O)N23)cc1OC	PDE5A	enzyme activity, inhibitor, FP	50 µM	58
O=C(O[C@@H]1Cc2c(O)cc(O)cc2O[C@@H]1c1cc(O)c(=O)c2c(O)c(O)cc([C@H]3Oc4cc(O)cc(O)c4C[C@H]3OC(=O)c3cc(O)c(O)c(O)c3)c2c1)c1cc(O)c(O)c(O)c1	EHMT1	cell-free assay	10 µM	0
O=C(CSc1nc2nccnc2c(=O)n1CCc1ccccc1)Nc1ccccc1	Phosphatidylinositol 4-phosphate 3-kinase C2 domain-containing subunit beta (PIK3C2B, Homo sapiens, UniProt O00750)	enzyme activity, inhibitor	10 µM	72
COC(=O)[C@H]1Cc2c([nH]c3ccccc23)[C@@H](c2ccc(OC)c(OC)c2)N1C(=O)CCl	PDE5A	enzyme activity, inhibitor, FP	50 µM	70
[H]/N=C(\N)N1CCC[C@H]1c1nc(-c2ccc(OCC=Cc3cccc(C(F)(F)F)c3)c(C(F)(F)F)c2)no1	SPHK1	enzyme activity, inhibitor, radiometric	1 µM	0
